Laboratory results taken from ChEMBL document CHEMBL2424622, “Development of amino-pyrimidine inhibitors of c-Jun N-terminal kinase (JNK): kinase profiling guided optimization of a 1,2,3-benzotriazole lead” (Bioorg Med Chem Lett, 2013).

Columns and labels:
[1] = target: Tyrosine-protein kinase FRK (Homo sapiens) (UniProt P42685); assay: Competitive binding affinity to FRK (unknown origin) at 10 uM in presence of ATP relative to control
Summary of the method: (§1)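 In vitro ATP-site competition binding assay, part of profiling against a diverse panel of 128 kinases. Each compound was tested at a single concentration of 10 µM. Kinome selectivity was summarized as S15 selectivity scores.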

[2] = target: Proto-oncogene tyrosine-protein kinase ROS (Homo sapiens) (UniProt P08922); assay: Competitive binding affinity to ROS1 (unknown origin) at 10 uM in presence of ATP relative to control
Summary of the method: (§2)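 In vitro ATP-site competition binding assay across a diverse panel of 128 kinases, with compound tested at a single concentration. Kinase selectivity scores (S15) were calculated from the panel profiles.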

[3] = target: Tyrosine-protein kinase Lck (Homo sapiens) (UniProt P06239); assay: Competitive binding affinity to LCK (unknown origin) at 10 uM in presence of ATP relative to control; summary of the method: as §1
[4] = target: Dual specificity protein kinase CLK4 (Homo sapiens) (UniProt Q9HAZ1); assay: Competitive binding affinity to CLK4 (unknown origin) at 10 uM in presence of ATP relative to control
[5] = target: Angiopoietin-1 receptor (Homo sapiens) (UniProt Q02763); assay: Competitive binding affinity to TIE2 (unknown origin) at 10 uM in presence of ATP relative to control; summary of the method: as §2
[6] = target: Receptor-type tyrosine-protein kinase FLT3 (Homo sapiens) (UniProt P36888); assay: Competitive binding affinity to FLT3 (unknown origin) at 10 uM in presence of ATP relative to control; summary of the method: as §1
[7] = target: Mitogen-activated protein kinase kinase kinase kinase 5 (Homo sapiens) (UniProt Q9Y4K4); assay: Competitive binding affinity to MAP4K5 (unknown origin) at 10 uM in presence of ATP relative to control; summary of the method: as §1
[8] = target: T1, Serine/threonine-protein kinase Nek2 (Homo sapiens) (UniProt P51955); assay: Competitive binding affinity to NEK2 (unknown origin) at 10 uM in presence of ATP relative to control; summary of the method: as §2
T1 sequence (whole entry): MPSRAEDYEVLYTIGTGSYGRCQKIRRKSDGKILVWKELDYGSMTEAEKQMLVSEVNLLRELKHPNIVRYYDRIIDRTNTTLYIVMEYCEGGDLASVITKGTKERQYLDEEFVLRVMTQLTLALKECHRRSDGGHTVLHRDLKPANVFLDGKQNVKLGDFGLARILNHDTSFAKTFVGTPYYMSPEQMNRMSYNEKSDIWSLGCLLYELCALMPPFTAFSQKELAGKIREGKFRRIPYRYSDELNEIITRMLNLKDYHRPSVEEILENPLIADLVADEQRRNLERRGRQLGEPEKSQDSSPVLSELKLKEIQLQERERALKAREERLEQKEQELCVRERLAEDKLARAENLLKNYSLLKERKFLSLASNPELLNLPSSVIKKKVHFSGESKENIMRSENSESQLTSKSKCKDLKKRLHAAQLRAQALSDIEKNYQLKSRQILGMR

[9] = target: Serine/threonine-protein kinase B-raf (Homo sapiens) (UniProt P15056); assay: Competitive binding affinity to BRAF (unknown origin) at 10 uM in presence of ATP relative to control
[10] = target: Ephrin type-A receptor 2 (Homo sapiens) (UniProt P29317); assay: Competitive binding affinity to EPHA2 (unknown origin) at 10 uM in presence of ATP relative to control; summary of the method: as §1
[11] = target: Cyclin-dependent kinase 5 (Homo sapiens) (UniProt Q00535); assay: Competitive binding affinity to CDK5 (unknown origin) at 10 uM in presence of ATP relative to control
[12] = target: T2, Aurora kinase A (Homo sapiens) (UniProt O14965); assay: Competitive binding affinity to AURKA (unknown origin) at 10 uM in presence of ATP relative to control
T2 sequence (whole entry): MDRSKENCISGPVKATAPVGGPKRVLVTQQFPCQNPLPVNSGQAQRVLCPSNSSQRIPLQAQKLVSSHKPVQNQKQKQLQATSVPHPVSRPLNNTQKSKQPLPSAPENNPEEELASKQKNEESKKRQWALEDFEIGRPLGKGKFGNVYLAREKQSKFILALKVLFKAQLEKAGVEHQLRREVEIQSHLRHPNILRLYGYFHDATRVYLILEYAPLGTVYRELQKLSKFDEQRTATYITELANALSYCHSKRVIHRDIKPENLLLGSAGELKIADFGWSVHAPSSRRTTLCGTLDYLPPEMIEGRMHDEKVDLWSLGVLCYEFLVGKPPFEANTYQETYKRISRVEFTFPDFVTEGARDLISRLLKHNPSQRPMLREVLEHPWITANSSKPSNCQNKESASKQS

[13] = target: T3, Mitogen-activated protein kinase 12 (Homo sapiens) (UniProt P53778); assay: Competitive binding affinity to p38-gamma (unknown origin) at 10 uM in presence of ATP relative to control; summary of the method: as §2
T3 sequence (whole entry): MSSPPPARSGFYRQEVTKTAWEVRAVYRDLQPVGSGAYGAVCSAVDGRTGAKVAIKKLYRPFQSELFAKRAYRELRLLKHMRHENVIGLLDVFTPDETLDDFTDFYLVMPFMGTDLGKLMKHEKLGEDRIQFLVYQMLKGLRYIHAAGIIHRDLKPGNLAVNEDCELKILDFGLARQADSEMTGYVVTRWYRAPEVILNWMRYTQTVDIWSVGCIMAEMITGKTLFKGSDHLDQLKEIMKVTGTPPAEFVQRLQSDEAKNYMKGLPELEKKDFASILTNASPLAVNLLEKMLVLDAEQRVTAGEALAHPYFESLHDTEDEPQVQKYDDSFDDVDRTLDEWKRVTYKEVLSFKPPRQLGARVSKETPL

[14] = target: Serine/threonine-protein kinase PAK 5 (Homo sapiens) (UniProt Q9P286); assay: Competitive binding affinity to PAK7/PAK5 (unknown origin) at 10 uM in presence of ATP relative to control; summary of the method: as §2
[15] = target: AP2-associated protein kinase 1 (Homo sapiens) (UniProt Q2M2I8); assay: Competitive binding affinity to AAK1 (unknown origin) at 10 uM in presence of ATP relative to control
Summary of the method: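 In vitro ATP-site competition binding assay across a diverse panel of 128 kinases, with each compound tested at a single concentration. Kinase binding is expressed relative to control.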

[16] = target: Insulin receptor (Homo sapiens) (UniProt P06213); assay: Competitive binding affinity to INSR (unknown origin) at 10 uM in presence of ATP relative to control; summary of the method: as §1
[17] = target: RAC-alpha serine/threonine-protein kinase (Homo sapiens) (UniProt P31749); assay: Competitive binding affinity to AKT1 (unknown origin) at 10 uM in presence of ATP relative to control

Chain of Cyclin-dependent kinase 5 (Homo sapiens) (Q00535 whole entry, looked up): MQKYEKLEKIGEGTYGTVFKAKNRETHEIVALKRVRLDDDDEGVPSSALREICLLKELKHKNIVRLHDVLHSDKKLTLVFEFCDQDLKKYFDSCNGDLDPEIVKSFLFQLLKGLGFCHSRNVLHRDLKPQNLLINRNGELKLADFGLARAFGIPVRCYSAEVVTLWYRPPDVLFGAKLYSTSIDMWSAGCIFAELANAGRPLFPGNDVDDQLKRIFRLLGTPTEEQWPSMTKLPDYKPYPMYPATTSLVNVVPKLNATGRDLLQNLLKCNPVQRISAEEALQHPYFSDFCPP
Chain of Proto-oncogene tyrosine-protein kinase ROS (Homo sapiens) (P08922 whole entry): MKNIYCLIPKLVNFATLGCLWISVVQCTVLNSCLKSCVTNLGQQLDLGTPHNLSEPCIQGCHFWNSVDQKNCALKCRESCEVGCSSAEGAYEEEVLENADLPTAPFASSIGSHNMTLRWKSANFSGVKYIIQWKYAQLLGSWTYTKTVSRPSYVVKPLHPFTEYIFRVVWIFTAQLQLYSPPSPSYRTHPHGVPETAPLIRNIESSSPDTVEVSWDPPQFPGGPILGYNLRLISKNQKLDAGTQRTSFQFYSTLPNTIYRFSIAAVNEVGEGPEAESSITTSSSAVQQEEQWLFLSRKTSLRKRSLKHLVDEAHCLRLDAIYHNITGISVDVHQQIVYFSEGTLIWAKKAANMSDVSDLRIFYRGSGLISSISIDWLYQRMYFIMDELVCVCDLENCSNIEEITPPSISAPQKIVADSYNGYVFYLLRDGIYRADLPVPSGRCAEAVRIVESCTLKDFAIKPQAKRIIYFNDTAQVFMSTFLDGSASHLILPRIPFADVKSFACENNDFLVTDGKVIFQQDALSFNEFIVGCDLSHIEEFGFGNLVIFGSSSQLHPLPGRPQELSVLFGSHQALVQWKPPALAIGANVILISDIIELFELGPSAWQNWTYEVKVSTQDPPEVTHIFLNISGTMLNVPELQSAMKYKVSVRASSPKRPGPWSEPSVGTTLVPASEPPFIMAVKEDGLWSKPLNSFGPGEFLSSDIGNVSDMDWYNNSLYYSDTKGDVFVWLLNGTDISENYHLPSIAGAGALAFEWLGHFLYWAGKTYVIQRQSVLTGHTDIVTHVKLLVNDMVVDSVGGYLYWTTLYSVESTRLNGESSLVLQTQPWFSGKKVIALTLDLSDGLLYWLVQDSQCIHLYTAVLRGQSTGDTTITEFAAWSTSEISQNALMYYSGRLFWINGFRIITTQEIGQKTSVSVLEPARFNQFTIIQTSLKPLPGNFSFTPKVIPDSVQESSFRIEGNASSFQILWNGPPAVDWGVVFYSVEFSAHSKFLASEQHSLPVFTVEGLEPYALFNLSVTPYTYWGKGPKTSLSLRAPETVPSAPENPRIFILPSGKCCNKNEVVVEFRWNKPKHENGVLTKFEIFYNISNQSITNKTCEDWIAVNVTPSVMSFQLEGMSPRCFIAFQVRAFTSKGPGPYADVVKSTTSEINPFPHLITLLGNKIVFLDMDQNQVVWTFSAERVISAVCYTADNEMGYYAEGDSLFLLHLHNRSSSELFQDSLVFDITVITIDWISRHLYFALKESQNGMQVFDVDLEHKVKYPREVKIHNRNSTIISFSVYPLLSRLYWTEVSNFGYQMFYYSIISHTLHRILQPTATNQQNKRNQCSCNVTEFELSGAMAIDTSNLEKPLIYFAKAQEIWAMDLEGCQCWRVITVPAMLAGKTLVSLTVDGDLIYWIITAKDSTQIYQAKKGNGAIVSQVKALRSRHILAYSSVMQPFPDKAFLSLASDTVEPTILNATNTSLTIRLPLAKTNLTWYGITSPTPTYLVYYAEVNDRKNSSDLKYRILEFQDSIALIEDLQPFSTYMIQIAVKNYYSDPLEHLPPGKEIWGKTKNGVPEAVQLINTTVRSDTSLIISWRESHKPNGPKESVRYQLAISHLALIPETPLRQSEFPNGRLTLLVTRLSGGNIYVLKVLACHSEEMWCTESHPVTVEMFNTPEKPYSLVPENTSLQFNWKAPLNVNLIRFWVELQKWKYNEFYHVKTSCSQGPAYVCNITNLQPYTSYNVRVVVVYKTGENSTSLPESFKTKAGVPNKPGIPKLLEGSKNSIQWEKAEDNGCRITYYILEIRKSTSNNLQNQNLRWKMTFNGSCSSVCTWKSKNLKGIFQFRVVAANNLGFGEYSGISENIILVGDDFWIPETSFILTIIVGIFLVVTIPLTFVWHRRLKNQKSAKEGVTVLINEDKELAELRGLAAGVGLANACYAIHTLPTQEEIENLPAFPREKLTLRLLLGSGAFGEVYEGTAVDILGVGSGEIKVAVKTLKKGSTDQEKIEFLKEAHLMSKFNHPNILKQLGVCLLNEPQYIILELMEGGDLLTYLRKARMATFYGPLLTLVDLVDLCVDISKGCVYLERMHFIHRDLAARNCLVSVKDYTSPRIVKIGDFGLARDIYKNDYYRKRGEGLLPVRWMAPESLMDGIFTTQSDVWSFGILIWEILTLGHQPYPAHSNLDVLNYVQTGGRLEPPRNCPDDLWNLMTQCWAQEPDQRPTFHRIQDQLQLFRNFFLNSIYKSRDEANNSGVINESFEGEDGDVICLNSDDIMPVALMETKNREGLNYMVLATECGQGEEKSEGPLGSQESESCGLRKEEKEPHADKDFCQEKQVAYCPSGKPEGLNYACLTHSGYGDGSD
Chain of Insulin receptor (Homo sapiens) (P06213 28-758 limits assumed): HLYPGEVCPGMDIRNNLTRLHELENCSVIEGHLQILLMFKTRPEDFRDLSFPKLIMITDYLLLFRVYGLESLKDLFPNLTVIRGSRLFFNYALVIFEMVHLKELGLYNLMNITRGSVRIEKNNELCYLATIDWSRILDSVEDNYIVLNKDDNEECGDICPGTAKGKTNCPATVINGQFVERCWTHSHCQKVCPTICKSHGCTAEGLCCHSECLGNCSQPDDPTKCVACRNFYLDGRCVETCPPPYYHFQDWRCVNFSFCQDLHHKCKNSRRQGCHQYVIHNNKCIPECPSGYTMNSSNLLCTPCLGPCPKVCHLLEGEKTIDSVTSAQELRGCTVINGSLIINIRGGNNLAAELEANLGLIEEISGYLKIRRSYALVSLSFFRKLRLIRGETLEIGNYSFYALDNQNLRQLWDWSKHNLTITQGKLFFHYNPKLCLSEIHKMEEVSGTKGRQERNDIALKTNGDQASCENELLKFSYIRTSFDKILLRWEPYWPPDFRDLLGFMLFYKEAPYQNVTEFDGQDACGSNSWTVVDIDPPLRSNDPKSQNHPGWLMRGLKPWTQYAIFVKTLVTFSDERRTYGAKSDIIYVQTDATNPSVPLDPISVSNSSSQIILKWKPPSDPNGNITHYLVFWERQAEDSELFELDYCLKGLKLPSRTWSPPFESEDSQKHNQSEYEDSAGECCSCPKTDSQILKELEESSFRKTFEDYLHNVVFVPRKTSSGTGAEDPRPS
Chain of Insulin receptor (Homo sapiens) (P06213 763-1382 limits assumed): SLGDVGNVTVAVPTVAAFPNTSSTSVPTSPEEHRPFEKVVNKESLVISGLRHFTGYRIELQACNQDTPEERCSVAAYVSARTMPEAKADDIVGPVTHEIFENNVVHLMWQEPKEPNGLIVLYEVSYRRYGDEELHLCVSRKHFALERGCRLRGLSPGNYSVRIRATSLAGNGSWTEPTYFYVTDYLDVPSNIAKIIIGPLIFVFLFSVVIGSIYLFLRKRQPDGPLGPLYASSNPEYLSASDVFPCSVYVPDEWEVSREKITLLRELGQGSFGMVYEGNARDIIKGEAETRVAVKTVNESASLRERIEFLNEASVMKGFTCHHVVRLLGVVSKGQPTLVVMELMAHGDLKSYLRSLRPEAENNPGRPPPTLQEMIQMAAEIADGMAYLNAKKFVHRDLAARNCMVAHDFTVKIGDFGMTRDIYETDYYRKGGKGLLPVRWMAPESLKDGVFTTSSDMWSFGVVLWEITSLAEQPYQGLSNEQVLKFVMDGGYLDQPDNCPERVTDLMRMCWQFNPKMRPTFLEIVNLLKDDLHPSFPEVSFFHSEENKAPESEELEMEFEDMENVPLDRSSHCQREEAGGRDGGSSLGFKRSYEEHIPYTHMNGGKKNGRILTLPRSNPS
Chain of Ephrin type-A receptor 2 (Homo sapiens) (P29317 whole entry): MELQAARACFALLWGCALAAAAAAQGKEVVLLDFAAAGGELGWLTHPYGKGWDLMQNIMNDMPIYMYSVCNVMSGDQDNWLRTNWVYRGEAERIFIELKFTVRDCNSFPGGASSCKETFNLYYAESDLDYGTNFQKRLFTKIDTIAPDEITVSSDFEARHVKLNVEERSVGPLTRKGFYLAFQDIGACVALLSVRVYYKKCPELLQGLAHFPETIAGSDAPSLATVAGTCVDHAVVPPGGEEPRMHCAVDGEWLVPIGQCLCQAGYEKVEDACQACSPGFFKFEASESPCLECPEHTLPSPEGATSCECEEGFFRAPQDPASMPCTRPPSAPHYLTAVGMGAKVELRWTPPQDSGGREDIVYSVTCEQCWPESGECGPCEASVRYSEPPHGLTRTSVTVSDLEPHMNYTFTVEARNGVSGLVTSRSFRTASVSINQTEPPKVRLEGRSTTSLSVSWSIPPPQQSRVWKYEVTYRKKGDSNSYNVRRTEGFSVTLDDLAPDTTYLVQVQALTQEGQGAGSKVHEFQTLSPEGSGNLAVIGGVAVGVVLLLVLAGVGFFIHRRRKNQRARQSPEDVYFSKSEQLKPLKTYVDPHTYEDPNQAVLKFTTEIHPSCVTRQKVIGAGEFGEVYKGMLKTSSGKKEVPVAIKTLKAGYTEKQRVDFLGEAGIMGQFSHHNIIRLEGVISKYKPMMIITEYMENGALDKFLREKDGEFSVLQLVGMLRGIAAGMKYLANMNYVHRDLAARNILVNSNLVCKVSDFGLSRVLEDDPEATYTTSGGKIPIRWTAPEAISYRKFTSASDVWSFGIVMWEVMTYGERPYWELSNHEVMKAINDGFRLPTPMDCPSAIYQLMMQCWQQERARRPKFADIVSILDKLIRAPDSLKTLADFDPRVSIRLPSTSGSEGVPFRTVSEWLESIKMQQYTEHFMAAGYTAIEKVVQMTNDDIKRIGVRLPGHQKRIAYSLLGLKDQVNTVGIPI

Row | inhibition [1] | inhibition [2] | inhibition [3] | inhibition [4] | inhibition [5] | inhibition [6] | inhibition [7] | inhibition [8] | inhibition [9] | inhibition [10] | inhibition [11] | inhibition [12] | inhibition [13] | inhibition [14] | inhibition [15] | inhibition [16] | inhibition [17] | Compound
1 | < 50% | < 50% | 87% | 100% | < 50% | < 50% | 99% | < 50% | < 50% | < 50% | 95% | 92% | < 50% | 86% | 99% | 98% | < 50% | O[C@H]1CC[C@H](Nc2nccc(-c3n[nH]c4ccccc34)n2)CC1
2 | < 50% | < 50% | 81% | 100% | < 50% | 92% | < 50% | < 50% | < 50% | < 50% | 90% | < 50% | < 50% | < 50% | 99% | < 50% | < 50% | N[C@H]1CC[C@H](Nc2nccc(-n3nnc4ccccc43)n2)CC1
3 | < 50% | < 50% | < 50% | 95% | < 50% | 85% | < 50% | < 50% | < 50% | < 50% | < 50% | < 50% | < 50% | < 50% | 70% | < 50% | < 50% | O[C@H]1CC[C@H](Nc2nccc(-n3ccc4ccccc43)n2)CC1
4 | < 50% | < 50% | 70% | 94% | < 50% | < 50% | < 50% | < 50% | < 50% | < 50% | < 50% | 80% | < 50% | < 50% | 98% | < 50% | < 50% | O=C([C@H]1CC[C@H](Nc2nccc(-n3nnc4ccccc43)n2)CC1)N1CCOCC1
5 | < 50% | < 50% | 65% | 98% | < 50% | 88% | < 50% | < 50% | < 50% | < 50% | 74% | < 50% | 96% | < 50% | 98% | < 50% | < 50% | O[C@H]1CC[C@H](Nc2nccc(-n3nnc4ccccc43)n2)CC1
6 | < 50% | < 50% | < 50% | 99% | < 50% | 95% | < 50% | < 50% | < 50% | < 50% | < 50% | < 50% | < 50% | < 50% | 95% | < 50% | < 50% | O[C@H]1CC[C@H](Nc2nccc(-n3ncc4ccccc43)n2)CC1
